Rows were chosen to be rich in hits. Some 3.9% of all compounds tested hit in one or more screens of this group.
TAAR1 ag – agonists of human TAAR1; Q96RJ0; 360,000 tested, 0.99% active; activation, % at 3 µM; CHO RD-HGA16 TAAR1, Fluo-8 calcium fluorescence; vehicle wells 0%, saturating PEA agonist 100%;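 active = activation above the mean activation of all test compounds in the run plus 3 SD, cut at about 38% in these data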
Target sequence (Q96RJ0 whole entry, looked up): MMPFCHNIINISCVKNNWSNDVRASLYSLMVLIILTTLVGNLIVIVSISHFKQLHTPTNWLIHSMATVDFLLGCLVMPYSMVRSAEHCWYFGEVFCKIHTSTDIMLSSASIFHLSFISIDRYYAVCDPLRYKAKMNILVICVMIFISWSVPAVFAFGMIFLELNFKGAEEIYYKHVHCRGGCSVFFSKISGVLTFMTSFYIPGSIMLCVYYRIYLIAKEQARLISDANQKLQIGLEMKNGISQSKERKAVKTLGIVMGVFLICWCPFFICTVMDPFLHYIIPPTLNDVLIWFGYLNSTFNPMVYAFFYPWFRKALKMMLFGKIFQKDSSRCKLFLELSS
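Test system: RD-HGA16 (CHO) cells co-expressing Gα16 and hTAAR1 | Doses: Single dose, 3 µM | Schedule: 17-24 h seeding, 75 min 37 °C dye, 30 min RT | Evaluation: % activation from peak over basal fluorescence ratio, DMSO-to-PEA scaled | Technique: Kinetic Fluo-8 calcium fluorescence | Benchmarks: Low control DMSO, high control PEA (EC100)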
m5-HT2A agonist – mouse HTR2A agonism via beta-arrestin recruitment; P35363; CHO-K1 mHTR2A beta-arrestin complementation, luminescence; percent of 30 µM serotonin response; activation, % at 7.6 µM; 360,000 tested, 0.66% active; AID 624169;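 active = activation above a run cutoff, the mean activation of all tested compounds plus 3 SD, cut at about 14% in these data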
CHRM1 PAM – positive allosteric modulators of human M1 muscarinic receptor; P11229; CHO-K1 hM1, Fluo-8 calcium fluorescence, ACh EC20; 0% = ACh EC20, 100% = maximal ACh; activation, % at 3 µM; 360,000 tested, 0.088% active; AID 588819; in the data active = activation above about 19%, passing the limit was not always enough
CHRM1 agonist – activates human CHRM1 receptor; P11229; CHO-K1 hM1, Fluo-8 calcium fluorescence, agonist mode; 0% DMSO, 100% acetylcholine EC100; activation, % at 3 µM; 360,000 tested, 0.33% active; AID 588814;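 active = activation above the run's mean compound activation plus 3 SD, cut at about 16% in these data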;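 also: peak over basal fluorescence ratio within a 140 s kinetic read after compound addition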
CHRM1 antagonist – antagonists of human M1 muscarinic receptor | P11229 | CHO-K1 hM1, Fluo-8 calcium fluorescence, ACh EC80 antagonist | inhibition, % at 3 µM | 360,000 tested, 1.3% active | AID 588852;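 active = percent inhibition above its own plate's cutoff, namely the mean of that plate's compound wells plus 3 SD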;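 also: peak over basal fluorescence ratio during 140 s after agonist addition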
TAAR1 antag – human TAAR1 antagonism. CHO RD-HGA16 TAAR1, Fluo-8 calcium fluorescence, antagonist. inhibition, % at 3 µM. 360,000 tested, 1.5% active. AID 624466;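 active = inhibition above a per-plate cutoff, the mean inhibition of test compounds on that plate plus 3 SD, cut at about 49% in these data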
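Test system – hTAAR1-expressing CHO RD-HGA16 cells, Gα16-coupled · Reagent – β-PEA at EC80 concentration, post-compound challenge · Compound dosing – 3 µM, single point · Timing – 140 s kinetic read after compound, 140 s after agonist · Detection – Fluo-8 intracellular calcium dye fluorescence, real-time kinetic reads · Control set – DMSO and EC80 PEA controls · Repeats – n of 1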
Hits are given with their value; 0 = inactive; - = no result given.

SMILES	TAAR1 ag	m5-HT2A agonist	CHRM1 PAM	CHRM1 agonist	CHRM1 antagonist	TAAR1 antag
C=CCOc1cccc(C(=O)N2CCCC(Nc3ccc4c(c3)OCCO4)C2)c1 (stereo not drawn)	0	0	0	0	0	0
C=CCOc1ccc(/C=C\c2nc(O)c([N+](=O)[O-])c(=O)[nH]2)cc1OC	-	0	0	0	0	-
COc1ccc(-n2nc(C(=O)NCC(=O)NCc3cccc(F)c3)c3ccccc3c2=O)cc1Cl	0	0	0	0	0	50
O=C(Nc1ccccc1C(=O)N1CCCC1)c1ccccc1	0	0	0	16	0	0
O=C(CN(c1ccc(F)cc1)S(=O)(=O)c1ccc2c(c1)OCCO2)NCc1ccccc1	0	0	0	0	0	0
CC1CC(C)CN(C(=O)/C(=C\c2ccccc2)c2ccccc2)C1 (stereo not drawn)	0	0	0	0	0	0
O=C(Nc1cccc(S(=O)(=O)N2CCOCC2)c1)c1ccc2c(=O)n3c(nc2c1)CCCCC3	0	0	0	0	0	51
CN(c1ccccc1)c1ccc(/C=C/[N+](=O)[O-])cc1	0	0	0	23	64	0
Cc1cc(C(=O)NCC(=O)OCC(=O)N(C(C)C)C(C)C)ccc1[N+](=O)[O-]	0	0	0	0	0	0
CCCCCC(O)(CCN1CCCCC1)c1ccc(OCC)cc1 (stereo not drawn)	0	0	0	0	99.1	0
Cn1c2ccccc2c2cc(/C=N/NC(=O)c3cc(O)ccc3O)ccc21	0	0	0	0	29.9	0
CC(C)(C)NC(=O)COc1ccc(CNCCc2ccccc2)cc1	0	0	0	0	0	0
CCCCC(CC)CN=C(N)NC(N)=NCCCCCCN=C(N)NC(N)=NCC(CC)CCCC (stereo not drawn)	-	15.3	0	58.0	88.3	-
Cc1ccc2nc(-c3cccnc3)cc(C(=O)N3CCN(c4ccc([N+](=O)[O-])cc4)CC3)c2c1	0	0	0	0	0	0
CN(Cc1ccccc1)C(=O)c1[nH]cnc1C(=O)Nc1ccccc1F	0	0	0	0	0	0
COc1ccc2c(c1)CCCC21NC(=O)N(CC(=O)c2cc(F)ccc2F)C1=O (stereo not drawn)	0	0	0	0	0	0
C=CCn1c[n+](CC(=O)c2ccc(Br)s2)c2ccccc21	0	0	0	0	0	0
CN(C)[C@@H]1CCC[C@@H]1OC(=O)C(c1ccccc1)c1ccccc1	0	0	0	0	31	0
CC(C)N(C(=O)COC(=O)c1cccnc1Cl)c1ccccc1	0	0	32	0	0	0
CCC(C#CCN1CCOCC1)(CC)OCCC#N	0	0	0	0	0	0
CC(C)c1ccc(/C=C/c2ccc(=O)n(C)n2)cc1	0	0	0	0	0	0
COc1ccc(-n2nc(C(=O)NCC(=O)N3CCN(c4ccccc4OC)CC3)c3ccccc3c2=O)cc1OC	0	0	0	0	0	52
COc1ccccc1NS(=O)(=O)c1cc(NC(=O)c2ccc(Cl)nc2)ccc1Cl	0	0	0	0	28	56
CN(C)CCCN(C(=O)c1ccc2c(c1)CCCC2)c1nc2cc3c(cc2s1)OCO3	41.0	0	0	0	0	0
CC(C)(C)c1ccc(C(=O)N2CCC(=O)N(C(COCc3ccccc3)Cc3ccccc3)CC2)cc1 (stereo not drawn)	0	0	0	0	33	74
SMILES	TAAR1 ag	m5-HT2A agonist	CHRM1 PAM	CHRM1 agonist	CHRM1 antagonist	TAAR1 antag
CCN1/C(=C/c2sc(-c3ccccc3C)c[n+]2C)Sc2ccccc21	0	0	0	0	47.8	0
CCC(C)c1c(O)nc(SCC(=O)N2CCOCC2)[nH]c1=O (stereo not drawn)	0	0	24.6	0	0	0
CCN(CC)S(=O)(=O)c1ccc(O)c(NC(=O)c2cc(-c3cc(OC)c(OC)c(OC)c3)nc3ccccc23)c1	-	0	0	0	29	-
CC(C)c1ccc(NC(=O)c2cc(S(=O)(=O)N3CCCC3)c[nH]2)cc1	0	0	0	0	35	0
CC(C)[C@H](NC(=O)[C@@H]1CSC2c3ccccc3C(=O)N21)C(=O)NCc1ccco1 (stereo partly drawn)	0	0	0	0	0	0
COc1ccc(CNC(=O)COC(=O)c2cc3ccccc3o2)cc1	0	0	0	0	28.9	0
Nc1ccccc1-c1ccc([N+](=O)[O-])cc1	0	0	0	0	0	0
COc1ccc2sc(N(CCN(C)C)C(=O)c3ccc4ccccc4c3)nc2c1	0	0	0	19.8	0	0
CC(NC(=O)COc1ccccc1)C(=O)NCc1ccccc1Cl (stereo not drawn)	0	0	0	0	0	0
CC(=O)N1c2ccccc2C2CCCC[C@H]21 (stereo partly drawn)	0	0	0	0	0	0
CC(C)(C)C(O)(CC#CCN1CCCC1)c1ccccc1 (stereo not drawn)	0	0	0	0	98	0
COCOCCn1cc(CN2CCS(=O)(=O)N(Cc3ccc(-c4ccc(Cl)c(Cl)c4)cc3)C(C)C2=O)nn1 (stereo not drawn)	0	0	0	0	0	59
OC(CC#CCN1CCCCC1)(c1ccccc1)c1ccccc1	0	0	0	0	97	0
COc1ccc(C(CNC(=O)c2ccc(-c3ccccc3Cl)o2)N2CCOCC2)cc1 (stereo not drawn)	0	0	0	0	0	0
CCC(C)Sc1cc(-c2nc3ccc(C)cn3c2NCc2ccccc2)ccc1OC (stereo not drawn)	0	0	0	0	63	72
N#Cc1cc2c(=O)n3ccccc3nc2n(-c2ccccc2Cl)c1=O	0	0	0	0	0	0
Nc1cc(-c2ccccc2)n2c(n1)nc1ccccc12	0	0	0	0	92.4	0
CC(C)(C)c1nnc(NC(=O)C2CC(=O)N(CCc3ccc(F)cc3)C2)s1 (stereo not drawn)	0	0	0	0	0	0
CSCCC(NC(=O)COc1ccccc1)C(=O)N(C)Cc1ccc(SC)cc1 (stereo not drawn)	0	0	0	0	0	52.5
CC(C)(C)OC(=O)N1CCC[C@@H]1C(=O)N1CCC[C@@H]1C(=O)NCc1ccccc1	0	-	-	-	-	0
CCOC(=O)C1=C(COC(=O)/C=C/c2cccc(Cl)c2)NC(=O)NC1C (stereo not drawn)	0	0	0	0	0	0
O=C(Cc1ccsc1)NNC(=O)c1ccc(F)cc1	0	0	0	0	0	0
CC(C)(C)c1cc(NC(=O)Nc2ccc(Br)cc2Cl)no1	0	0	0	0	28.3	0
CCOc1ccc(OCCCC(=O)NCCc2ccc(OC)cc2)cc1	0	0	0	0	0	0
COc1ccc(OC)c(CNC(=O)c2nn(C)c3c2CS(=O)(=O)c2ccccc2-3)c1	0	0	0	0	0	0
COc1ccc(C(=O)N(C)CC2CCN(CCc3cccc(C(F)(F)F)c3)CC2)cc1C	0	0	0	0	0	0
CC1CCC(C(C)C)C(OC(=O)CSc2nc(N)cc(=O)[nH]2)C1 (stereo not drawn)	0	0	0	0	0	0
